Test results taken from ChEMBL document CHEMBL1130016 (J Med Chem, 1997).
pIC50: −log10 of the molar value.

Key:
[1] = molecular target: Sodium-dependent dopamine transporter (Rattus norvegicus, UniProt P23977); assay: In vitro inhibition of [3H]WIN-35 428 binding to dopamine transporter on rat striatal membranes.; format: cell membranes, Membrane
How it was run: (§1)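 Compounds dissolved in 10% DMSO. Incubation ended by filtration, and filter-bound radioactivity was counted by liquid scintillation at about 35% efficiency for 3H. IC50 values were determined. Mean ± SEM of three independent experiments, each in triplicate.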

[2] = molecular target: Sodium-dependent serotonin transporter (Rattus norvegicus, UniProt P31652); assay: In vitro inhibition of [3H]citalopram binding to serotonin transporter on rat striatal membranes.; format: cell membranes, Membrane; how it was run: as §1
Chain of Sodium-dependent serotonin transporter (P31652 whole entry): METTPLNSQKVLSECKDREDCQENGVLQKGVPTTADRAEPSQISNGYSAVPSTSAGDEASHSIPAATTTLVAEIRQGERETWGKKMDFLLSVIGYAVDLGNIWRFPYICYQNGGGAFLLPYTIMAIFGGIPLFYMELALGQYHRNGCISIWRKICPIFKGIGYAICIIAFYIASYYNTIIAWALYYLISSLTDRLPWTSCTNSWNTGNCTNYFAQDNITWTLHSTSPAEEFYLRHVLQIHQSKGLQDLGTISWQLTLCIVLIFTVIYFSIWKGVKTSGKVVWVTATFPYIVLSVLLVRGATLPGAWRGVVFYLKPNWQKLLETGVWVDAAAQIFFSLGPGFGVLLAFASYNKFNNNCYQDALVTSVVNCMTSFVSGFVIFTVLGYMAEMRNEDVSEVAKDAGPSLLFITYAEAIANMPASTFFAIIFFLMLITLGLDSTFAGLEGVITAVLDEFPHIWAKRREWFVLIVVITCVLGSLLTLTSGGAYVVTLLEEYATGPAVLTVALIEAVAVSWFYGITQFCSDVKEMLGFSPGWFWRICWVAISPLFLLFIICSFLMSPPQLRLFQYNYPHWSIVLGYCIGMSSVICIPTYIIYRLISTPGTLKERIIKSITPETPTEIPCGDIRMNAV

[3] = molecular target: Monoamine transporters; serotonin & dopamine (Rattus norvegicus) (UniProt P31652+P23977); assay: Ratio of inhibitory activity against Serotonin Transporter compared to Dopamine Transporter; format: protein assay
Chain of Monoamine transporters; serotonin & dopamine (Rattus norvegicus) (P23977 whole entry, looked up): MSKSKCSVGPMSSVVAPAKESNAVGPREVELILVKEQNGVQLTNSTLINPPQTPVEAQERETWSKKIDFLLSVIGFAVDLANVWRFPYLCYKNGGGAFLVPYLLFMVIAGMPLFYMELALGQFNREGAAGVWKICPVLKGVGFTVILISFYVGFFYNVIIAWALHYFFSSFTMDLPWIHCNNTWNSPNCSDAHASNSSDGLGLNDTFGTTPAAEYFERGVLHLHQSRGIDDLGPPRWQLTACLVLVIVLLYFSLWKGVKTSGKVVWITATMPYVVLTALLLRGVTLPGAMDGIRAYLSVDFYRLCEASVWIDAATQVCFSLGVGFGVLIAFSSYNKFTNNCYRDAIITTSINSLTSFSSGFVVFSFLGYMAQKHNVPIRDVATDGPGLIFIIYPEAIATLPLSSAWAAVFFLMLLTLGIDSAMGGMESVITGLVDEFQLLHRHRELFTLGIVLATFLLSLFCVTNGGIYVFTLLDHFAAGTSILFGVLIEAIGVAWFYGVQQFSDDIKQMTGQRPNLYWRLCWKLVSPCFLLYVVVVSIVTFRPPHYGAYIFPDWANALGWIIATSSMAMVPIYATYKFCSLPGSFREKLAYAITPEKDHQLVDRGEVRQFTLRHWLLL
Chain of Monoamine transporters; serotonin & dopamine (Rattus norvegicus) (P31652 whole entry, looked up): as the sequence (P31652 whole entry) above
How it was run: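 Selectivity is expressed as SERT/DAT, the ratio of binding values from rat striatal membranes. SERT was labelled with [3H]citalopram and DAT with [3H]WIN 35,428. Binding was ended by filtration and counted by scintillation. Values come from three independent experiments, each run in triplicate.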

Chain of Sodium-dependent dopamine transporter (P23977 whole entry): as the sequence (P23977 whole entry, looked up) above

Clc1ccc(CN2CCC(CCOC(c3ccccc3)c3ccccc3)CC2)cc1Cl
pIC50 [1]: 7.07 | pIC50 [2]: 5.54 | Ratio [3]: 33.6

Nc1ccc(CN2CCC(CCOC(c3ccccc3)c3ccccc3)CC2)cc1
pIC50 [1]: 7.00 | pIC50 [2]: 5.80 | Ratio [3]: 15.6

c1ccc(C(OCCC2CCN(Cc3cccnc3)CC2)c2cccs2)cc1 (stereo unspecified)
pIC50 [1]: 7.23 | pIC50 [2]: 6.03 | Ratio [3]: 15.9

Fc1ccc(CN2CCC(CCOC(c3ccccc3)c3ccccc3)CC2)cc1
pIC50 [2]: 5.72 | Ratio [3]: 112

Fc1ccc(CN2CCC(CCOC(c3ccccc3)c3cccs3)CC2)cc1 (stereo unspecified)
pIC50 [1]: 7.86 | pIC50 [2]: 5.86 | Ratio [3]: 100

Cc1ccc(CN2CCC(CCOC(c3ccccc3)c3ccccc3)CC2)cc1
pIC50 [1]: 7.64 | pIC50 [2]: 5.86 | Ratio [3]: 60.4

Brc1ccc(CN2CCC(CCOC(c3ccccc3)c3ccccc3)CC2)cc1
pIC50 [1]: 7.51 | pIC50 [2]: 5.83 | Ratio [3]: 48

c1ccc(C(OCCC2CCN(Cc3cccnc3)CC2)c2ccccc2)cc1
pIC50 [1]: 7.31 | pIC50 [2]: 6.17 | Ratio [3]: 13.9

c1ccc(C(OCCC2CCN(Cc3cc4ccccc4s3)CC2)c2ccccc2)cc1
pIC50 [1]: 6.76 | pIC50 [2]: 5.81 | Ratio [3]: 8.9

c1ccc(CN2CCC(CCOC(c3ccccc3)c3ccccc3)CC2)cc1
Ratio [3]: 49

Fc1ccc(CN2CCC(CCOC(c3ccccc3)c3ccc(F)cc3)CC2)cc1 (stereo unspecified)
pIC50 [1]: 7.85 | pIC50 [2]: 5.90 | Ratio [3]: 89

Clc1ccc(CN2CCC(CCOC(c3ccccc3)c3ccccc3)CC2)cc1
pIC50 [1]: 7.61 | pIC50 [2]: 5.79 | Ratio [3]: 65.1

Fc1ccc(CN2CCC(CCOC(c3ccccc3)c3ccc(Cl)cc3)CC2)cc1 (stereo unspecified)
pIC50 [1]: 7.28 | pIC50 [2]: 5.74 | Ratio [3]: 34.4

c1ccc(CN2CCC(CCOC(c3ccccc3)c3cccs3)CC2)cc1 (stereo unspecified)
pIC50 [1]: 7.57 | pIC50 [2]: 6.13 | Ratio [3]: 27

O=[N+]([O-])c1ccc(CN2CCC(CCOC(c3ccccc3)c3ccccc3)CC2)cc1
pIC50 [1]: 7.79 | pIC50 [2]: 5.75 | Ratio [3]: 108

Fc1ccc(CN2CCC(CCOC(c3ccccc3)c3ccccc3)CC2)cc1Cl
pIC50 [1]: 7.55 | pIC50 [2]: 5.60 | Ratio [3]: 90

c1ccc(C(OCCC2CCN(Cc3cccs3)CC2)c2ccccc2)cc1
pIC50 [1]: 7.23 | pIC50 [2]: 5.90 | Ratio [3]: 21

COc1ccc(CN2CCC(CCOC(c3ccccc3)c3ccccc3)CC2)cc1
pIC50 [1]: 7.56 | pIC50 [2]: 5.91 | Ratio [3]: 45
